Screens (PubChem)
CHOP UPR activ – apoptotic UPR (CHOP) activation. 0.34% of 330,000 active. CHO-CHOP luciferase reporter, luminescence; percent of tunicamycin response over DMSO baseline. activation, % at 10 µM;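 active means at 10 µM dose, activation of 40% or more, normalized to positive control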
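Assay system: CHO-CHOP cells, stable luciferase reporter of PERK-eIF2a-CHOP signalling / Buffer or medium: F12 plus 10% serum / Compound dosing: one dose, 10 µM in 0.5% DMSO / Times: 6 h compound treatment, 37 °C / Technique: luciferase luminescence / Read-out: % reporter activation, DMSO baseline versus tunicamycin full activation / Benchmarks: tunicamycin and DMSO controls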
CHOP inhibitor – blocks CHOP induction under ER stress | CHO-K1 CHOP-promoter luciferase, tunicamycin-induced, 15-18 h | inhibition, % at 10 µM | 3.8% of 220,000 active | AID 2732;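 active means compounds that reduced the stress-induced luciferase reporter signal by more than about 70% of percent inhibition, limit read from the data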
UPR XBP1 act – activators of adaptive arm of unfolded protein response (XBP1); 0.33% of 330,000 active; activation, % at 20 µM; CHO-XBP1 luciferase reporter, IRE1-XBP1 UPR activation, luminescence; percent of tunicamycin response, DMSO as zero;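 active means versus positive control, 20 µM dose yields 30% or more activation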
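Material: IRE1-XBP1 luciferase reporter CHO line / Quantity: one thousand reporter cells per well / Buffer or medium: F12 with 10% serum / Compound: 20 µM single concentration, DMSO 1% / Times: 6 h treatment, 37 °C / Detection: Steady-Glo luciferase glow luminescence, 10 min after reagent addition / Benchmarks: tunicamycin high, DMSO low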
L major viab – Leishmania major promastigote growth inhibition | Leishmania major promastigotes, resazurin fluorescence viability | AID 1063 | 9% of 200,000 active | inhibition, % at 10 µM; in the data active means inhibition above about 50%;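 further: promastigotes grown with compound for 44 hours at 28 °C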
T cruzi inh – blocks replication of Trypanosoma cruzi | T. cruzi beta-gal in NIH3T3, luminescence, 90 h | inhibition, % (concentration not given with the values) | 1.4% of 300,000 active;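 active means mean inhibition across valid replicates above about 55%, limit read from the data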;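 further: signal also drops with host cell toxicity which is not excluded here; higher percent means less beta-gal luminescence so fewer parasites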
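assay system = mouse NIH/3T3 fibroblasts infected with β-gal-expressing T. cruzi Tulahuen C4 | input = 5,000 NIH/3T3 host cells per well | buffer or medium = DMEM plus 2% FBS | timing = 3 h host attachment, then at least 90 h co-culture | measured by = GalScreen luminescence, 60 min | evaluation = luminescence reflecting intracellular parasite burden, expressed as percent inhibition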
Dynein transport – dynein cargo transport inhibition | z-score, hits read low | 3617.4 mouse cells, GR-EGFP nuclear translocation imaging; test concentration mostly 20 µM; stimulated with dexamethasone, 1 µM; active compounds read low | 0.47% of 220,000 active;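 active means plate z-score of nuclear minus cytoplasmic receptor signal below a set negative limit, without overly bright fluorescence or cell loss, cut at about -3.5 in these data, passing the limit was not always enough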;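 further: z-score of nuclear minus cytoplasmic ring GR-EGFP intensity difference per well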
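Medium: Induction medium lacking tetracycline, stripped serum | Probe or stimulus: 1.0 µM final dexamethasone stimulus | Schedule: 48 h induction, then 1 h compound, then 30 min agonist, 37 °C | Signal: Automated 10x imaging of fixed Hoechst-stained cells | Evaluation: Per-cell GR-EGFP intensity, nucleus versus surrounding cytoplasmic ring, well-averaged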
CHOP inh conf – confirmation of CHOP induction inhibitors | shares compounds with CHOP inhibitor | CHO-CHOP promoter luciferase reporter, tunicamycin-induced, luminescence | inhibition, % at 10 µM | 45% of 2,100 active | AID 504437;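 active means mean of three repeat readings of reporter signal inhibition above a set limit, cut at about 70% in these data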
UPR CHOP confirm – confirmation of apoptotic unfolded protein response (CHOP) activators. shares compounds with CHOP UPR activ. CHO-CHOP cells, CHOP-luciferase reporter luminescence; percent of tunicamycin response, DMSO as zero. activation, % at 10 µM. 64% of 1,000 active; in the data active means activation above about 33%
XBP1 UPR conf – adaptive UPR (XBP1) activation, confirmed; shares compounds with UPR XBP1 act; CHO-XBP1 IRE1-XBP1 luciferase reporter, luminescence; activation, % at 20 µM; 63% of 1,000 active;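 active means reporter signal at least 30% of the positive control's activation in two or more of four replicate wells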
Hits are given with their value; 0 = inactive; - = no result shown. This is one part of a sample in which hits are shown more often than they occur.

SMILES | CHOP UPR activ | CHOP inhibitor | UPR XBP1 act | L major viab | T cruzi inh | Dynein transport | UPR CHOP confirm | others
COc1ccc(CCNC(=O)C2CCC(C(C)(C)C)CC2)cc1OC (stereo unspecified) | 0 | - | 0 | - | 0 | - | -
COc1ccc(-c2oc(NC(=O)CCl)c(C#N)c2-c2ccc(OC)cc2)cc1 | 489 | 0 | 0 | 100 | 0 | 0 | 218
CS(=O)(=O)c1ccc(C(=O)Nc2ccc(N3CCOCC3)cc2)c(Cl)c1 | 0 | 0 | 0 | 0 | 0 | 0 | -
CN1/C(=C\C=O)C(C)(C)c2ccccc21 | 0 | 0 | 0 | 0 | 0 | 0 | -
COc1ccc(NC(=O)c2cc3c(=O)n(C)c4ccccc4c3n2C)cc1Cl | 0 | 101 | 32 | - | 0 | 0 | - | CHOP inh conf=0;XBP1 UPR conf=72
CCOC(=O)c1sc(N(Cc2ccccc2)C(=O)CCl)nc1C | 49 | - | 0 | - | 0 | - | 219
Clc1ccc(-n2nnnc2Sc2ncnc3sccc23)cc1 | 89 | - | 0 | 0 | 0 | 0 | 112
CC1CCN(C(=O)c2nc[nH]c2C(=O)N2CCC(C)CC2)CC1 | 0 | - | 0 | - | - | - | -
O=[N+]([O-])c1cc(O)c2ncccc2c1 | 109 | 0 | 0 | 100 | 0 | 0 | 88
O=C(CCN1C(=O)[C@@H]2Cc3ccccc3CN2C1=O)N[C@@H](C(=O)O)c1ccccc1 | 0 | - | 0 | - | 0 | - | -
CC(=O)O[C@H]1C(=O)[C@]2(C)[C@H]([C@H](OC(=O)c3ccccc3)[C@]3(O)C[C@H](OC(=O)[C@H](O)[C@@H](NC(=O)c4ccccc4)c4ccccc4)C(C)=C1C3(C)C)[C@]1(OC(C)=O)CO[C@@H]1C[C@@H]2O | 0 | - | 0 | - | 0 | - | -
CC(C)N(C(C)C)S(=O)(=O)c1ccc(N2CCc3ccccc3C2)nc1 | 64 | - | 0 | - | 0 | - | 0
Cc1ccc(C(=O)OCC(=O)NC(C)C2CC3CCC2C3)cc1N (stereo unspecified) | 0 | - | 0 | - | - | - | -
Cc1ccc(Nc2nc(-c3ccc(O)c(O)c3)cs2)nc1 | 216 | 0 | 0 | 99 | 0 | 0 | 164
O=C(CCN1C(=O)/C(=C\c2ccccc2F)SC1=S)N1CCCCC1 | 43 | - | 0 | - | 0 | - | 37
O=[N+]([O-])c1ccc(Cl)c(-c2ccc(/C=N/n3cnnc3)o2)c1 | 0 | - | 0 | - | 0 | - | -
Cc1cc(Cl)c(S(=O)(=O)Nc2ccc3c(c2)OCO3)cc1OCC(N)=O | 0 | 0 | 0 | 0 | 0 | 0 | -
Cc1ccc(CN2CCN(/N=C/c3ccc(O)c(O)c3)CC2)cc1 | 147 | - | 0 | - | 0 | - | 106
CC1=CC(=O)C=C(C)C1=NOC(=O)c1cccc([N+](=O)[O-])c1 | 46 | 0 | 0 | 84 | 0 | 0 | 0
O=C(c1ccccc1)c1cccn1CC(=O)N1CCCCCC1 | 0 | 0 | 0 | 0 | 0 | 0 | -
COc1ccc(-c2nc(-c3ccccc3)nc(Cl)c2C#N)cc1 | 81 | 0 | 72 | 0 | 0 | 0 | 33
Cn1c(=O)n(C)c2cc([N+](=O)[O-])c(N3CCN(CCO)CC3)cc21 | 0 | 0 | 0 | 0 | 0 | 0 | -
COc1ccc(-c2[nH]c(-c3ccc(Cl)cc3)nc2SCC(=O)Nc2nccs2)cc1 | 0 | 98 | 46 | 0 | 0 | 0 | - | CHOP inh conf=0;XBP1 UPR conf=0
Cc1cccc(NC(=O)c2ccc(S(=O)(=O)N(C)C)cc2)c1 | 0 | 0 | 0 | 0 | 0 | 0 | -
Cc1ccc(SC2=C(Sc3ccc(C)cc3)C(=O)c3ccccc3C2=O)cc1 | 215 | 0 | 0 | - | 0 | 0 | 0
Cc1ccc(Cl)cc1N1CCN(C(=O)c2noc(C(C)C)c2[N+](=O)[O-])CC1 | 0 | - | 0 | - | 0 | - | -
